According to ChEMBL document CHEMBL1143625, “Bisphosphonate inhibitors of Toxoplasma gondi growth: in vitro, QSAR, and in vivo investigations” (J Med Chem, 2005):
pIC50: −log10 of the molar value.

Assays:
HFF [1] = test: Inhibitory concentration against the growth of Toxoplasma gondii overexpressing FPPS enzyme in human foreskin fibroblast monolayer cells; (control = 2.4 uM, experiment 3); assay type: functional, cell-based
Method in brief: (§1)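 FPPS-overexpressing T. gondii line: 2F clone tachyzoites (beta-galactosidase) electroporated with 50 µg ptubTgFPPS-FLAG/sagCAT. Stable lines were selected with 20 µM chloramphenicol and cloned by limiting dilution, giving 4-5-fold more FPPS by Western blot. Assay: compounds serially diluted in medium on confluent HFF; 10^4 tachyzoites/mL (filtered 3 µm, needle-passed); 48 h at 37 °C. Lysis, then CPRG read at 570 nm; IC50 from rectangular hyperbolic fit of % inhibition.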

HFF [2] = test: Inhibitory concentration against the growth of Toxoplasma gondii overexpressing FPPS enzyme in human foreskin fibroblast monolayer cells; (control = 2.5 uM, experiment 2); assay type: functional, cell-based; method in brief: as §1
HFF [3] = test: Inhibitory concentration against the growth of Toxoplasma gondii overexpressing FPPS enzyme in human foreskin fibroblast monolayer cells; (control = 2.2 uM, experiment 1); assay type: functional, cell-based; method in brief: as §1
[4] = In vitro inhibitory concentration against the growth of Toxoplasma gondii in human foreskin fibroblast monolayer cells (HFF cells); assay type: functional, cell-based
Method in brief: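 T. gondii 2F clone tachyzoites expressing β-galactosidase, kept in HFF in DMEM with 10% FBS, 2 mM glutamine and 1 mM pyruvate. Confluent HFF monolayers were given serially diluted drug in medium, then 10^4 filtered, needle-passed tachyzoites/mL, and held 48 h at 37 °C. Cells were lysed at 50 °C, and CPRG turnover was read at 570 nm. IC50 came from a hyperbolic fit of % inhibition against concentration.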

[5] = Therapeutic index (TI) value as ratio of lethal dose (LD50) to the inhibitory concentration (IC50); assay type: cell-based; details: human, KB cells; read-out: TI
KB = test: Lethal dose required to inhibit the growth of human KB (nasopharyngeal carcinoma) cell line; assay type: functional; details: read-out: LD50 (the source's name)
HFF [6] = test: Inhibitory concentration against the growth of Toxoplasma gondii overexpressing FPPS enzyme in human foreskin fibroblast monolayer cells; (control = 0.28 uM, experiment 3); assay type: functional, cell-based; method in brief: as §1
HFF [7] = test: Inhibitory concentration against the growth of Toxoplasma gondii overexpressing FPPS enzyme in human foreskin fibroblast monolayer cells; (control = 0.12 uM, experiment 1); assay type: functional, cell-based; method in brief: as §1
HFF [8] = test: Inhibitory concentration against the growth of Toxoplasma gondii overexpressing FPPS enzyme in human foreskin fibroblast monolayer cells; (control = 0.30 uM, experiment 2); assay type: functional, cell-based; method in brief: as §1

Row | SMILES | pIC50 [4] | selectivity ratio [5] | CC50 (KB) [µM] | other results
1 | CCCCCCCCC(O)(P(=O)(O)O)P(=O)(O)O | 5.62 |  |  | pIC50 (HFF [1]): 5.24; pIC50 (HFF [2]): 5.24; pIC50 (HFF [3]): 5.48
2 | O=P(O)(O)C(Nc1ccnc(O)c1)P(=O)(O)O | 4.76 | 14.8 | 257 | 
3 | O=P(O)(O)C(O)(CC1=NC=NC1)P(=O)(O)O | 5.17 | 6.12 | 41 | 
4 | O=P(O)(O)C(Sc1ccccn1)P(=O)(O)O | 4.29 |  |  | 
5 | O=[N+]([O-])c1cccc(CC(O)(P(=O)(O)O)P(=O)(O)O)c1 | 4.32 |  |  | 
6 | Cc1cccc(CC(O)(P(=O)(O)O)P(=O)(O)O)c1 | 4.44 |  |  | 
7 | O=P(O)(O)C(Nc1cccc(Cc2ccccc2)c1)P(=O)(O)O | 4.25 |  |  | 
8 | O=P(O)(O)C(O)(Cc1cccc2ccccc12)P(=O)(O)O | 4.16 |  |  | 
9 | C[C@H](NC(P(=O)(O)O)P(=O)(O)O)c1cccc2ccccc12 | 4.26 |  |  | 
10 | CCc1cccc(NC(P(=O)(O)O)P(=O)(O)O)n1 | 3.66 |  |  | 
11 | O=P(O)(O)C(O)(Cn1cnc2ccccc21)P(=O)(O)O | 5.35 |  |  | 
12 | CCC(C)NC(P(=O)(O)O)P(=O)(O)O (configuration not stated) | 3.78 |  |  | 
13 | O=P(O)(O)C(Nc1nccc2ccccc12)P(=O)(O)O | 4.68 | 32.2 | 673 | 
14 | O=P(O)(O)C(Nc1ccccn1)P(=O)(O)O | 4.35 | 10.4 | 465 | 
15 | Cc1csc(NC(P(=O)(O)O)P(=O)(O)O)n1 | 4.51 |  |  | 
16 | O=P(O)(O)C(O)(CCc1cccnc1)P(=O)(O)O | 3.83 | > 5.46 | > 804 | 
17 | CCCCCCCC(O)(P(=O)(O)O)P(=O)(O)O | 4.86 | 21.9 | 302 | 
18 | NCCCCC(O)(P(=O)(O)O)P(=O)(O)O | 3.90 | 0.72 | 91 | 
19 | CCCCCCCCCCC(O)(P(=O)(O)O)P(=O)(O)O | 6.55 | > 2950 | > 826 | pIC50 (HFF [6]): 5.77; pIC50 (HFF [7]): 5.96; pIC50 (HFF [8]): 5.92
20 | CCCCC(O)(P(=O)(O)O)P(=O)(O)O | 3.82 | > 6.95 | > 1040 | 
21 | O=P(O)(O)C(Nc1cccnc1)P(=O)(O)O | 4.38 | 18.6 | 782 | 
22 | CC(C)(C)c1cccc(NC(P(=O)(O)O)P(=O)(O)O)c1 | 3.81 |  |  | 
23 | CC1CCCCN1C(P(=O)(O)O)P(=O)(O)O (configuration not stated) | 3.88 |  |  | 
24 | CC(C)c1cccc(NC(P(=O)(O)O)P(=O)(O)O)c1 | 3.79 |  |  | 
25 | CN(Cc1ccccc1)C(P(=O)(O)O)P(=O)(O)O | 4.12 |  |  | 
26 | Cc1ccnc(N(Cc2ccccc2)C(P(=O)(O)O)P(=O)(O)O)c1 | 3.65 |  |  | 
27 | C[C@@H](NC(P(=O)(O)O)P(=O)(O)O)c1cccc2ccccc12 | 4.20 |  |  | 
28 | Nc1ccc(CC(O)(P(=O)(O)O)P(=O)(O)O)cc1 | 4.10 | 2.71 | 218 | 
29 | O=P(O)(O)C(O)(Cc1ccccn1)P(=O)(O)O | 5.09 | 1.71 | 13.9 | 
30 | O=P(O)(O)C(N1CCCCC1)P(=O)(O)O | 4.29 | > 21.9 | > 1120 | 
